Test results from ChEMBL document CHEMBL1123641, “Antiulcer agents. 2. Gastric antisecretory, cytoprotective, and metabolic properties of substituted imidazo[1,2-a]pyridines and analogues” (J Med Chem, 1987).
Activity calls are given as the source filed them. No cut-off for these calls is given here.

What was measured:
Rattus norvegicus [1] = assay: Antisecretory activity in pylorus ligated rats at 40 mg/kg dose administered intraperitoneal; assay type: functional; settings: ip
In short: (§1)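 Pylorus-ligated rats, six per compound and eight controls. Compound given intraperitoneally at 40 mg/kg at the time of ligation. Reduction in acid output measured over 4 h.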

Rattus norvegicus [2] = organism: Rattus norvegicus; assay: Cytoprotective activity in rats against the ethyl alcohol stimulated ulcers measured as effective dose; assay type: functional
In short: (§2)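 Rats were dosed orally at 1–30 mg/kg, 30 min before an oral challenge of absolute ethanol. Ethanol-induced gastric lesions were scored 1 h later, and an effective dose was estimated.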

Canis familiaris [3] = assay: Antisecretory activity in histamine stimulated dogs at 2 mg/kg dose administered intravenously; assay type: functional; settings: Canis lupus familiaris, route intravenous
In short: (§3)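 Adult mongrel dogs with surgically prepared Heidenhain pouches, acid secretion stimulated with histamine. Compound given intravenously (0.1-5 mg/kg range). Acid output reduction is expressed relative to the nondrug-treated control value in the same animal, each dog serving as its own control. Unless noted otherwise, one dog per compound. ED50 is the iv dose reducing acid output to 50% of control.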

Rattus norvegicus [4] = assay: Antisecretory activity in pylorus ligated rats at 40 mg/kg dose administered intraperitoneally; settings: ip
Canis familiaris [5] = assay: Antisecretory activity in histamine stimulated dogs at 4 mg/kg dose administered orally; assay type: functional; settings: Canis lupus familiaris, route oral
In short: (§4)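 Heidenhain pouch mongrel dogs, histamine-stimulated acid secretion. Compound given orally at 2–8 mg/kg. Reduction in acid output is relative to the same animal's own nondrug control, since histamine response depends on pouch size. Usually a single dog per compound. Oral ED50 is the dose reducing acid output to 50% of control.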

Canis familiaris [6] = assay: Antisecretory activity in histamine stimulated dogs at 8 mg/kg dose administered orally; assay type: functional; settings: Canis lupus familiaris, route oral; in short: as §4
Rattus norvegicus [7] = assay: Antisecretory activity in pylorus ligated rats at a 40 mg/kg dose administered intraperitoneally; assay type: functional; settings: ip, route intraperitoneal; in short: as §1
Canis familiaris [8] = assay: Antisecretory activity in histamine stimulated dogs at 5 mg/kg dose administered intravenously; assay type: functional; settings: Canis lupus familiaris; route intravenous; in short: as §3
Canis familiaris [9] = assay: Antisecretory activity in histamine stimulated dogs at 2 mg/kg dose administered orally; assay type: functional; settings: Canis lupus familiaris, route oral; in short: as §4
Canis familiaris [10] = assay: Antisecretory activity in histamine stimulated dogs at 5 mg/kg dose administered orally measured as 50% effective concentration; assay type: functional; settings: Canis lupus familiaris, route oral; in short: as §4
Canis familiaris [11] = assay: percentage inhibition of acid secretion in histamine stimulated dogs at a dose of 0.2 mg/kg; assay type: functional; settings: Canis lupus familiaris
Canis familiaris [12] = assay: percentage inhibition of acid secretion in histamine stimulated dogs at a dose of 0.4 mg/kg; assay type: functional; settings: Canis lupus familiaris
Canis familiaris [13] = assay: Antisecretory activity in histamine stimulated dogs at 1 mg/kg dose administered intravenously; assay type: functional; settings: Canis lupus familiaris, route intravenous; in short: as §3
Rattus norvegicus [14] = organism: Rattus norvegicus; assay: Cytoprotective activity in rats against the ethyl alcohol stimulated ulcers measured as effective dose; In active; assay type: functional, organism-based; in short: as §2
Canis familiaris [15] = assay: Antisecretory activity in histamine stimulated dogs at 5 mg/kg dose administered orally; assay type: functional; settings: Canis lupus familiaris; route oral; in short: as §4
Canis familiaris [16] = assay: Antisecretory activity in histamine stimulated dogs at 0.1 mg/kg dose administered intravenously; assay type: functional; settings: Canis lupus familiaris, route intravenous; in short: as §3
Canis familiaris [17] = assay: percentage inhibition of acid secretion in histamine stimulated dogs at a dose of 0.05 mg/kg; assay type: functional; settings: Canis lupus familiaris
Canis familiaris [18] = assay: The oral dose of cimetidine required to reduce acid output to 50% of control value in histamine stimulated dogs; settings: Canis lupus familiaris
Canis familiaris [19] = organism: Canis familiaris; settings: Canis lupus familiaris
Canis familiaris [20] = assay: The intravenous dose of cimetidine required to reduce acid output to 50% of control value in histamine stimulated dogs; settings: Canis lupus familiaris
Rattus norvegicus [21] = organism: Rattus norvegicus; assay: animal or person; settings: Canis lupus familiaris, in Rattus norvegicus, ip, 4 h
Canis familiaris [22] = assay: Antisecretory activity in histamine stimulated dogs following 5 mg/kg i.v. administration.; assay type: functional; settings: Canis lupus familiaris, route intravenous; in short: as §3

| Structure (SMILES) | ED50 (Rattus norvegicus [2]) [mg/kg] | inhibition in vivo at 2 mg/kg (Canis familiaris [3]) [%] | inhibition in vivo at 4 mg/kg (Canis familiaris [5]) [%] | inhibition in vivo at 8 mg/kg (Canis familiaris [6]) [%] | inhibition in vivo at 40 mg/kg (Rattus norvegicus [7]) [%] | ED50 (Canis familiaris [8]) [mg/kg] | inhibition in vivo at 2 mg/kg (Canis familiaris [9]) [%] | further results |
| --- | --- | --- | --- | --- | --- | --- | --- | --- |
| Cc1nc2cccc(CCc3ccccc3)n2c1N | 14 |  |  |  |  |  |  | inhibition in vivo at 40 mg/kg (Rattus norvegicus [1]): 40% |
| COc1c(C)nc2c(CCc3ccccc3)cccn12 | 20 | 0 |  |  |  |  |  | inhibition in vivo at 40 mg/kg (Rattus norvegicus [4]): 45% |
| Cc1ccn2c(CC#N)c(C)nc2c1OCc1ccccc1 | 13 | 90 | 20 | 59 | 99 | 0.53 | 8 | ED50 (Canis familiaris [10]): 7.8 mg/kg; inhibition in vivo at 0.2 mg/kg (Canis familiaris [11]): 1%; inhibition in vivo at 0.4 mg/kg (Canis familiaris [12]): 39%; inhibition in vivo at 1 mg/kg (Canis familiaris [13]): 74% |
| CC(=O)Oc1c(C)nc2c(CCc3ccccc3)cccn12 |  | 6 |  |  | 64 |  |  | ED50 (Rattus norvegicus [14]): inactive |
| Cc1nc2c(OCc3ccccc3)cccn2c1N | 6 | 97 | 74 | 96 | 99 | 0.1 | 50 | ED50 (Canis familiaris [15]): 2 mg/kg; inhibition in vivo at 0.2 mg/kg (Canis familiaris [11]): 41%; inhibition in vivo at 0.1 mg/kg (Canis familiaris [16]): 55%; inhibition in vivo at 0.05 mg/kg (Canis familiaris [17]): 15% |
| CN/C(=N\CCSCc1nc[nH]c1C)NC#N [CIMETIDINE] |  |  |  |  |  |  |  | ED50 (Canis familiaris [18]): 1.25 mg/kg; ED50 (Canis familiaris [19]): inactive; ED50 (Canis familiaris [20]): 0.66 mg/kg; ED50 (Rattus norvegicus [21]): 26.1 mg/kg |
| Cc1nc2c(OCc3ccccc3)cccn2c1CC#N | 3 | 95 | 42 | 77 | 98 | 0.09 | 20 | inhibition in vivo at 5 mg/kg (Canis familiaris [22]): 99%; ED50 at 5 mg/kg (Canis familiaris [10]; dose 5 mg/kg): 4.4 mg/kg; inhibition in vivo at 0.1 mg/kg (Canis familiaris [16]): 49%; inhibition in vivo at 1 mg/kg (Canis familiaris [13]): 83% |
